Assay results of several laboratories.
Protocols differ between the studies behind these lines.
Target: D(3) dopamine receptor (DRD3, Homo sapiens, UniProt P35462)
Concentration: 10 µM

SMILES | read-out | action | method | inhibition [%]
COc1cccc(N2CCN(C3CC(=O)N(c4cccc(OC)c4)C3=O)CC2)c1 (stereo not shown) | enzyme activity | inhibitor |  | -37.6
CCN(Cc1ccccc1C(F)(F)F)C(=O)C1CCN(S(=O)(=O)c2ccc3[nH]ncc3c2)CC1 | ligand displacement |  | radioligand | 23
N#CN1CC[C@H](C(=O)Nc2nc3c(s2)CN(C(=O)CN=[N+]=[N-])CC3)C1 | ligand displacement |  |  | -2.14
CCCNc1nc2ccccc2n1Cc1ccc(Cl)cc1 | ligand displacement |  |  | 40.8
COc1ccc(-c2ccc(CNCC(O)c3ccccc3)o2)cc1Cl (stereo not shown) | enzyme activity | inhibitor |  | 12.1
O=C(c1ccc(F)cc1)N(Cc1ccccc1)C1CCCCC1 | cell-free assay |  |  | 8
CCN(CC)c1ccc(C2Nc3ccc(C(=O)c4ccccc4)cc3NC3=C2C(=O)CC(C)(C)C3)cc1 (stereo not shown) | ligand displacement |  | radioligand | 12
Nc1nonc1C(=O)NCCNCc1cccc(OCc2ccccc2F)c1 | enzyme activity | inhibitor |  | 4.3
CN([C@@H]1CCc2c(CC(=O)O)c3ccccc3n2C1)S(=O)(=O)c1ccc(F)cc1 | ligand displacement |  |  | -4.25
N#Cc1cc(Cn2c(N3CCCC3)nc3ccccc32)ccc1F | ligand displacement |  |  | 39.3
